How the values were obtained:
[1] = target: T1, 5-hydroxytryptamine receptor 1A (Rattus norvegicus, UniProt P19327); experiment: Displacement of [3H]-8-OH-DPAT from Sprague-Dawley rat brain cortex serotonin 5-HT1A receptor after 30 mins by liquid scintillation counting
T1 sequence (P19327 whole entry): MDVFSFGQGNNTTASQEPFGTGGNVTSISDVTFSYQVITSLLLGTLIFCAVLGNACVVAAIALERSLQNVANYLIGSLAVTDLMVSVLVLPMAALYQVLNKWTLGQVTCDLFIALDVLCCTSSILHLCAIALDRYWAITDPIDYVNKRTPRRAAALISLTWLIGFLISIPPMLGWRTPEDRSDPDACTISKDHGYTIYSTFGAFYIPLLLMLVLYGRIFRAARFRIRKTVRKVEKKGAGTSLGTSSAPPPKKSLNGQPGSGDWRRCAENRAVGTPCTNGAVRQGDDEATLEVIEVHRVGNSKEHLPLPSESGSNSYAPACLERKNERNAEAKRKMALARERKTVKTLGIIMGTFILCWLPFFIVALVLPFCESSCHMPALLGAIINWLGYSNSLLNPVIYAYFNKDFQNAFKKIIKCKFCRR
How it was run: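 Male Sprague-Dawley rat (180-220 g) cerebral cortex homogenized in 50 mM Tris-HCl pH 7.7, spun 50,000 g. [3H]-8-OH-DPAT 0.1 nM final, 30 min at 37 °C, GF/B filtration. Test compounds in ethanol or 5% DMSO, six concentrations in triplicate. IC50 by curve fitting, Ki by Cheng-Prusoff using Scatchard-derived KD.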

[2] = target: 5-hydroxytryptamine receptor 2A (Rattus norvegicus, UniProt P14842); experiment: Displacement of [3H]ketanserin from Sprague-Dawley rat brain cortex serotonin 5-HT2A receptor after 15 mins by liquid scintillation counting
5-hydroxytryptamine receptor 2A, sequence (P14842 whole entry): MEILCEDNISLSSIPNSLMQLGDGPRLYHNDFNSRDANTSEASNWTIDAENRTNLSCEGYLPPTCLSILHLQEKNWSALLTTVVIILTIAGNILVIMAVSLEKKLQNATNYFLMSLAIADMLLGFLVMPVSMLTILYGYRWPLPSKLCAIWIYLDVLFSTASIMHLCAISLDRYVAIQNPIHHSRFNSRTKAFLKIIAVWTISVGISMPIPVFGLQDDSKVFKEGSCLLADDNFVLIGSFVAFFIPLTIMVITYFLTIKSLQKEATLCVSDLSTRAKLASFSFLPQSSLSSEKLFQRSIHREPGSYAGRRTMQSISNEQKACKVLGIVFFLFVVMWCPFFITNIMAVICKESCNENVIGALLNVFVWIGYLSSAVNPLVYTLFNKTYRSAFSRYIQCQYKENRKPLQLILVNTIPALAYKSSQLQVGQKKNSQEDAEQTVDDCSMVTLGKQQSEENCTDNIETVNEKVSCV
How it was run: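 Male Sprague-Dawley rat frontal cortex membranes in 50 mM Tris-HCl, 0.5 mM EDTA, 10 mM MgCl2 pH 7.4, with 0.1% ascorbate and pargyline. 0.4 nM [3H]ketanserin, 5 mg wet tissue, 15 min at 37 °C. Filtered on PEI-soaked glass fibre. Six compound concentrations in triplicate. IC50 converted to Ki by Cheng-Prusoff.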

[3] = target: T2, 5-hydroxytryptamine receptor 2C (Rattus norvegicus, UniProt P08909); experiment: Displacement of [3H]mesulergine from Sprague-Dawley rat brain cortex serotonin 5-HT2C receptor after 15 mins by liquid scintillation counting in presence of 5-HT2A blocker, spiperone
T2 sequence (P08909 whole entry): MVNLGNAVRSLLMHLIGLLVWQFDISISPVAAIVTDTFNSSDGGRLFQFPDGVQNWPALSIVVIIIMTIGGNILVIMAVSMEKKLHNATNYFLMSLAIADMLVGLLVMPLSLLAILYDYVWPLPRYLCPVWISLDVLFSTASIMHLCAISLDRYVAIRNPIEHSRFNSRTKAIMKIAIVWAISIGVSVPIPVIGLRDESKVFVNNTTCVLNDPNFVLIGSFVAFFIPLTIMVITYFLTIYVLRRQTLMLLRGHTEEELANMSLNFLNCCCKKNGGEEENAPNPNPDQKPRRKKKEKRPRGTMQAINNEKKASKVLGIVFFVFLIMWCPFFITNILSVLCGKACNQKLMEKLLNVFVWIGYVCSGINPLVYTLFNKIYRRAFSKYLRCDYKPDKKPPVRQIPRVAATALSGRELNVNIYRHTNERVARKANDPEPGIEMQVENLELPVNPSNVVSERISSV
How it was run: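 Male Sprague-Dawley rat frontal cortex membranes (Tris-HCl/EDTA/MgCl2 pH 7.4, ascorbate, pargyline). 100 nM spiperone in all tubes to block 5-HT2A sites. Mianserin defined nonspecific binding. 15 min at 37 °C, PEI-soaked glass fibre filtration. Six compound concentrations in triplicate. Ki by Cheng-Prusoff.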

[4] = target: D(2) dopamine receptor (Rattus norvegicus, UniProt P61169); experiment: Displacement of [3H]spiperone from rat corpora striatum dopamine D2 receptor after 15 mins by liquid scintillation counting
D(2) dopamine receptor, sequence (P61169 whole entry): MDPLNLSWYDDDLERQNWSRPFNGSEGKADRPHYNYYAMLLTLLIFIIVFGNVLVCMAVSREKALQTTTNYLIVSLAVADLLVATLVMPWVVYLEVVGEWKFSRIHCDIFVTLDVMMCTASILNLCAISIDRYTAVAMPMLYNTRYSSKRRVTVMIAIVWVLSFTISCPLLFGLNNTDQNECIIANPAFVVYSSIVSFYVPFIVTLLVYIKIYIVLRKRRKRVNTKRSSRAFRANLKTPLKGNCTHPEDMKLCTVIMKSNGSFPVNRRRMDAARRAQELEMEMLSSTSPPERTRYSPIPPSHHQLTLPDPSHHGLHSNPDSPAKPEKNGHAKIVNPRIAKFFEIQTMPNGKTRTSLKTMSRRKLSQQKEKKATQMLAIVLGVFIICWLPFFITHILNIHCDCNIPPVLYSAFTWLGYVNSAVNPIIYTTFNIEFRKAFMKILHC
How it was run: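 Corpora striata membranes in Tris-HCl buffer containing NaCl, KCl, CaCl2, MgCl2, ascorbic acid and pargyline. [3H]spiperone 0.4 nM final, 3 mg fresh tissue, incubated 15 min at 37 °C. GF/B filtration, scintillation counting. Six concentrations in triplicate. IC50 converted to Ki via Cheng-Prusoff.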

[5] = target: D(1A) dopamine receptor (Rattus norvegicus, UniProt P18901); experiment: Displacement of [3H]SCH-23390 from rat corpora striatum dopamine D1 receptor after 15 mins by liquid scintillation counting
D(1A) dopamine receptor, sequence (P18901 whole entry): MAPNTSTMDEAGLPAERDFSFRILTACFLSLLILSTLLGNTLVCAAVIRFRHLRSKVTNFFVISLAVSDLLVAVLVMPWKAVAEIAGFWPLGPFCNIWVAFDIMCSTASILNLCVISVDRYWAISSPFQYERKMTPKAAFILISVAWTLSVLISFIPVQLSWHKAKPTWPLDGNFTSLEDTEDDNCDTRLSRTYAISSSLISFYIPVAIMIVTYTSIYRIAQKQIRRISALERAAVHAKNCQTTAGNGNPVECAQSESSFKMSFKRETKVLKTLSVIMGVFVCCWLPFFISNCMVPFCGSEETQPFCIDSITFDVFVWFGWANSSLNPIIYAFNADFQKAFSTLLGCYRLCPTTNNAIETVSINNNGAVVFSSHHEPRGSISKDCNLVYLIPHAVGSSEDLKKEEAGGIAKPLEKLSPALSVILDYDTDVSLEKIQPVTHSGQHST
How it was run: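 Rat corpora striata homogenized in 50 mM Tris-HCl pH 7.7, spun twice at 50,000 g. Resuspended in Tris-HCl with NaCl, KCl, CaCl2, MgCl2, ascorbic acid and pargyline. 0.4 nM [3H]SCH-23390 final, 3 mg fresh tissue, 15 min at 37 °C. Nonspecific binding with piflutixol. Ki by Cheng-Prusoff from triplicate six-point curves.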

[6] = target: T3, Adrenergic receptor alpha-1 (Rattus norvegicus, UniProt P15823+P23944+P43140); experiment: Displacement of [3H]prazosin from rat brain cortex adrenergic alpha1 receptor after 30 mins by liquid scintillation counting
T3 sequence (P15823 whole entry): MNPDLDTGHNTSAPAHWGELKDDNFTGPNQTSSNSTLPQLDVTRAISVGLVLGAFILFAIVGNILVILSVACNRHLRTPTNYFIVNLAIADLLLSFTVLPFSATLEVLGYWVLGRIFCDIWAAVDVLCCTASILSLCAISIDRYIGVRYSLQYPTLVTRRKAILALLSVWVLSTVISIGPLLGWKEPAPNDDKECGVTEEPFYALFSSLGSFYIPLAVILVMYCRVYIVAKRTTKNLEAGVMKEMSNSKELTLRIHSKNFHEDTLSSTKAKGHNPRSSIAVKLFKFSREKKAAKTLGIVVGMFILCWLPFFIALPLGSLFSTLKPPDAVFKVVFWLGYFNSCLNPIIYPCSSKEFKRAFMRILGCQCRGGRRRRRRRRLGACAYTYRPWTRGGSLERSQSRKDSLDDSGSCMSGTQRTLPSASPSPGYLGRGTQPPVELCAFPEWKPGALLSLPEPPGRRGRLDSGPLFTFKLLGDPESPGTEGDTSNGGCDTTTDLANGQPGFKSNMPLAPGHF
T3 sequence (P23944 whole entry): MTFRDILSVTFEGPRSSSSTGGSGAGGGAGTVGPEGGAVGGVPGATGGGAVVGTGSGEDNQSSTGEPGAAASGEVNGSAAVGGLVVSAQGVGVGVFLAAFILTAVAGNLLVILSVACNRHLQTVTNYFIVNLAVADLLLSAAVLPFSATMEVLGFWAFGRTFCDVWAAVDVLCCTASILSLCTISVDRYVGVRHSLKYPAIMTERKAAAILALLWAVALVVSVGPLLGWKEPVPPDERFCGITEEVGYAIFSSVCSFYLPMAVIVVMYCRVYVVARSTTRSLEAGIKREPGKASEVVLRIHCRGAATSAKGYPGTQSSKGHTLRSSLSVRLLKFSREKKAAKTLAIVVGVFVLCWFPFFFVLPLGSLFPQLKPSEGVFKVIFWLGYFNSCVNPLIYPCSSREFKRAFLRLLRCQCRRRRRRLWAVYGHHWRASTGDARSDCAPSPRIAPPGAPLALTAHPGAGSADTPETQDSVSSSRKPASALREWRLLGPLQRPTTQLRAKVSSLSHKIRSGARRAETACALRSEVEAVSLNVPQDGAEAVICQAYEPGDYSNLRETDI
T3 sequence (P43140 whole entry): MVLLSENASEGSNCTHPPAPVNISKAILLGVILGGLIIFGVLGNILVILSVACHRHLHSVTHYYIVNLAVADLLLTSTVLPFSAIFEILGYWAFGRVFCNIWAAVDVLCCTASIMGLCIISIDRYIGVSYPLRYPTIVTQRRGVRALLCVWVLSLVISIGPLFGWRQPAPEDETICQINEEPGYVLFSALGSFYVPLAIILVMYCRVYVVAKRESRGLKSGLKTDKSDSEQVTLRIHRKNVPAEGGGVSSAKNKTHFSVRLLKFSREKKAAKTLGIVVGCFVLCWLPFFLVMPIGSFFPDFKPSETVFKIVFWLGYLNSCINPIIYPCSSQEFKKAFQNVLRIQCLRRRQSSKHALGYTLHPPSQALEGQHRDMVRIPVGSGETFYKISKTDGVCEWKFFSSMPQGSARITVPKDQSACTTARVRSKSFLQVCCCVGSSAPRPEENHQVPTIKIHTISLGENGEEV
How it was run: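 Brain cortex homogenized in 50 mM Tris-HCl pH 7.2, spun twice at 50,000 g, resuspended in Tris-HCl pH 7.4. 0.4 nM [3H]prazosin final, 10 mg fresh tissue, 30 min at 25 °C. Nonspecific binding with phentolamine. GF/B filtration. Ki by Cheng-Prusoff from six-point triplicate curves.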

[7] = target: T4, Adrenergic receptor alpha-2 (Rattus norvegicus, UniProt P22086+P19328+P22909); experiment: Displacement of [3H]yohimbine from rat brain cortex adrenergic alpha2 receptor after 30 mins by liquid scintillation counting
T4 sequence (P22086 whole entry): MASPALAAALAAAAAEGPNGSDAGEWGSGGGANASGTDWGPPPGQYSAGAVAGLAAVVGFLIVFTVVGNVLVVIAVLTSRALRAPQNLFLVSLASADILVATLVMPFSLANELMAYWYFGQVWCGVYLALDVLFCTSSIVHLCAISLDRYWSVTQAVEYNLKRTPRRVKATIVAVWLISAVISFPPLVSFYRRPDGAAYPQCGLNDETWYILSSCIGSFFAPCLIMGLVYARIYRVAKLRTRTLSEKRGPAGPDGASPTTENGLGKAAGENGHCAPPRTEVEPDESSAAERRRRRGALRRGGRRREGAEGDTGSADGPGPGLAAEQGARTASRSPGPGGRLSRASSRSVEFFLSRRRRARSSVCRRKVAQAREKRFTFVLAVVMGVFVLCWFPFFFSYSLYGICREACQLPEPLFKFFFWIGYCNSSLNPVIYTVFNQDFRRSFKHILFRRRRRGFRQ
T4 sequence (P19328 whole entry): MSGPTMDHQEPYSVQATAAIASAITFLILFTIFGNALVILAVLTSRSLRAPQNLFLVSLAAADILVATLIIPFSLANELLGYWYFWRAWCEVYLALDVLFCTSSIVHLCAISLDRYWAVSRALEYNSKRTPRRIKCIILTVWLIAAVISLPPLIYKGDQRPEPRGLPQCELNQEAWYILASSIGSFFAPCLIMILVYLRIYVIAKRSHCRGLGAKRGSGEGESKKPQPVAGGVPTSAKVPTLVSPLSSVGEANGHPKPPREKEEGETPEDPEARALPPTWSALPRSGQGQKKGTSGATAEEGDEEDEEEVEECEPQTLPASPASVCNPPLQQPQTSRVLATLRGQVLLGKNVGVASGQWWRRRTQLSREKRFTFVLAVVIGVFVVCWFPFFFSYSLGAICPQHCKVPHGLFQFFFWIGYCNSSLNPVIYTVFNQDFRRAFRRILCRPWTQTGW
T4 sequence (P22909 whole entry): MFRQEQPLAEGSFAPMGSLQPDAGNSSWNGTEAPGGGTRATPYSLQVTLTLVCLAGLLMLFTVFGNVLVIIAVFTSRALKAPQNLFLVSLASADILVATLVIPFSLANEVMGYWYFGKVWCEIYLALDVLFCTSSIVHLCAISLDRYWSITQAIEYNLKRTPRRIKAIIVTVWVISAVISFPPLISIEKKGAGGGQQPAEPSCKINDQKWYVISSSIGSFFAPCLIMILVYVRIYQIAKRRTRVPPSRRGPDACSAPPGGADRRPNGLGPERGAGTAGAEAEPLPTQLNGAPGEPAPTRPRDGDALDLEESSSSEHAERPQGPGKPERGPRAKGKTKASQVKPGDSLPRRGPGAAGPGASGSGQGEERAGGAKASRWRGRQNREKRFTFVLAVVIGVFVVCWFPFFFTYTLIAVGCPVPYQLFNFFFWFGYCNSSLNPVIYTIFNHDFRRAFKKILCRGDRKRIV
How it was run: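 Cortex homogenized in 5 mM Tris-HCl, 5 mM EDTA pH 7.3, spun three times at 50,000 g, resuspended in 50 mM Tris-HCl, 0.5 mM EDTA pH 7.5. [3H]yohimbine 1 nM final, 10 mg fresh tissue, 30 min at 25 °C. Phentolamine defined nonspecific binding. Ki by Cheng-Prusoff.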

Structure (SMILES) | Ki [1] | Ki [2] | Ki ([3]; read-out: Ki) | Ki ([1]; read-out: Ki) | Ki ([2]; read-out: Ki) | Ki [3] | further results
COCCN1CCN(CCCN/C(=N\C#N)c2ccccn2)CC1 | Not Active | Not Active | 389 nM | – | – | – | –
CCOCCN1CCN(CCCN/C(=N\C#N)c2ccccn2)CC1 | Not Active | Not Active | 597 nM | – | – | – | –
COc1ccc(N2CCN(CCCN/C(=N\C#N)c3ccccn3)CC2)cc1 | – | – | – | 0.0842 nM | > 10000 nM | Not Active | Ki ([4]; read-out: Ki): > 10000 nM; Ki ([5]; read-out: Ki): > 10000 nM; Ki [6]: > 10000 nM
N#C/N=C(\NCCCN1CCN(C(=O)c2ccco2)CC1)c1ccccn1 | – | – | – | > 10000 nM | 21.5 nM | Not Active | Ki [7]: > 10000 nM; Ki [4]: Not Active; Ki [5]: Not Active
N#C/N=C(\NCCCN1CCN(c2ccccc2Cl)CC1)c1ccccn1 | – | – | – | 170 nM | 27 nM | Not Active | –
N#CNC(=NCCCN1CCN(c2cccc(Cl)c2)CC1)c1ccccn1 | – | – | 3.28 nM | 6.67 nM | 0.000185 nM | – | Ki ([4]; read-out: Ki): > 10000 nM; IC50 [2]: 0.00025 nM; Ki ([5]; read-out: Ki): > 10000 nM
N#C/N=C(\NCCCN1CCN(c2ccccc2C#N)CC1)c1ccccn1 | – | – | 28.8 nM | > 10000 nM | 904 nM | – | –
C=CCN1CCN(CCCN/C(=N\C#N)c2ccccn2)CC1 | Not Active | Not Active | > 10000 nM | – | – | – | –
N#C/N=C(\NCCCN1CCN(Cc2ccc3c(c2)OCO3)CC1)c1ccccn1 | – | – | – | > 10000 nM | 51.8 nM | Not Active | Ki [7]: 964 nM; Ki [4]: Not Active; Ki [5]: Not Active

— ChEMBL document CHEMBL1926621, “New potent 5-HT(2A) receptor ligands containing an N'-cyanopicolinamidine nucleus: Synthesis and in vitro pharmacological evaluation” (Eur J Med Chem, 2012)
